For orientation: IC50 means the concentration at which inhibition is half-maximal.

Structures are written as SMILES.

In one data set the test system is RAW264.7. Nature of the data set: Antiinflammatory activity in mouse RAW264.7 cells assessed as inhibition of LPS-induced nitric oxide production preincubated for 1 hr followed by LPS stimulation and measured after 24 hrs by Griess reagent based assay. In kind it is functional, cell-based.
A short description of data set [1]: Cytotoxicity against mouse RAW264.7 cells assessed as cell survival at 100 uM after 24 hrs by MTT assay relative to control. In kind it is cell-based. Particulars: read-out: Activity. Put shortly:
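RAW264.7 seeded 5 × 10^3/well for 24 h at 37 °C, 5% CO2. Samples dissolved in DMSO and diluted in DMEM to final 100 μM with 1% DMSO; 1% DMSO as solvent control, cell-free medium as blank. After 24 h, MTT added for 4 h; medium removed, formazan dissolved in DMSO, absorbance read at 490 nm. % inhibition computed relative to solvent control after blank subtraction.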

Regarding `COc1cc(C[C@@H](O)[C@@H]2C[C@@H](O)[C@@H](c3ccc(O)c(OC)c3)[C@H](c3ccc(O)c(OC)c3)O2)ccc1O`, the concentration for half-maximal inhibition (IC50) in the data set on RAW264.7 was > 50 µM. For the same molecule, the viability at 24 h, 100 µM in data set [1] is > 90%. In the case of `COc1cc(C(=O)C[C@H]2C[C@@H](O)C[C@@H](c3ccc(O)c(OC)c3)O2)ccc1O`, the IC50 in the data set on RAW264.7 was 17.4 µM. Also, in data set [1], the viability at 24 h, 100 µM was > 90%. For the molecule `COc1cc(CC[C@H]2C[C@H](O)[C@H](O)[C@@H](c3ccc(O)c(OC)c3)O2)ccc1O`, in the data set with RAW264.7, the 50% inhibitory concentration (IC50) was > 50 µM. Moreover, the viability at 24 h, 100 µM in data set [1] was > 90%. For the molecule `C[C@@H]1C[C@H]2[C@@H]3CCC4=CC(=O)C=C[C@]4(C)[C@@]3(F)[C@@H](O)C[C@]2(C)[C@@]1(O)C(=O)CO` [DEXAMETHASONE], the half-maximal inhibitory concentration (IC50) in the data set with RAW264.7 was 32.5 µM. On to `COc1cc(CC[C@H]2C[C@H](O)[C@@H](O)[C@@H](c3ccc(O)c(OC)c3)O2)ccc1O`, for which the concentration for half-maximal inhibition (IC50) in the data set with RAW264.7 is 21.8 µM. In data set [1], the viability at 24 h, 100 µM is > 90%. The like results for `COc1cc(C[C@@H](O)[C@@H]2C[C@@H](O)[C@@H](c3cc(OC)c(O)c(OC)c3)[C@H](c3ccc(O)c(OC)c3)O2)ccc1O` were, in that order, 23.6 µM and > 90%.

On to `COc1cc(C[C@@H](O)[C@H]2C[C@H](O)[C@@H](c3ccc(O)c(OC)c3)[C@H](c3ccc(O)c(OC)c3)O2)ccc1O`, for which the 50% inhibitory concentration (IC50) in the data set on RAW264.7 is > 50 µM. The viability at 24 h, 100 µM in data set [1] was > 90%. For `COc1cc(C[C@H]2O[C@@H](CC(=O)c3ccc(O)c(OC)c3)C[C@H]2O)ccc1O`, the IC50 with RAW264.7 came to 26.5 µM. Further, in data set [1], the viability at 24 h, 100 µM was > 90%. Consider `COc1cc(C[C@H](O)[C@@H]2C[C@@H](O)C[C@H](c3ccc(O)c(OC)c3)O2)ccc1O`, for which the 50% inhibitory concentration (IC50) with RAW264.7 is > 50 µM. Further, the viability at 24 h, 100 µM in data set [1] was > 90%. `COc1cc(C(=O)C[C@H]2C[C@H](O)C[C@@H](c3ccc(O)c(OC)c3)O2)ccc1O`: the IC50 in the data set on RAW264.7 was > 50 µM. The viability at 24 h, 100 µM in data set [1] was > 90%.

The record behind these values is ChEMBL document CHEMBL4627292, “Diarylheptanoids with NO production inhibitory activity from Amomum kravanh” (Bioorg Med Chem Lett, 2020).
